Assay results as given in ChEMBL document CHEMBL3779827, “A new series of 2-phenol-4-aryl-6-chlorophenyl pyridine derivatives as dual topoisomerase I/II inhibitors: Synthesis, biological evaluation and 3D-QSAR study” (Eur J Med Chem, 2016).
Counter-ions that a name gives are not always drawn.

Key:
[1] = Cytotoxicity against human HCT15 cells after 48 hrs by CCK8 assay; type: functional, cell-based; conditions: HCT-15, 48 h
In short: (§1)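 IC50 values are reported in micromolar. Adriamycin, etoposide and camptothecin served as positive controls.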

[2] = Cytotoxicity against human DU145 cells after 48 hrs by CCK8 assay; conditions: DU-145, 48 h
[3] = test system: HeLa; experiment: Cytotoxicity against human HeLa cells after 48 hrs by CCK8 assay; type: functional, cell-based; in short: as §1

Compound	IC50 [1] [nM]	IC50 [2] [nM]	IC50 [3] [nM]
CC[C@@]1(O)C(=O)OCc2c1cc1n(c2=O)Cc2cc3ccccc3nc2-1 [CAMPTOTHECIN]	2820	20	180
COc1cccc2c1C(=O)c1c(O)c3c(c(O)c1C2=O)C[C@@](O)(C(=O)CO)C[C@@H]3O[C@H]1C[C@H](N)[C@H](O)[C@H](C)O1 [DOXORUBICIN HYDROCHLORIDE]	1230	–	–
COc1cc([C@@H]2c3cc4c(cc3[C@@H](O[C@@H]3O[C@@H]5CO[C@@H](C)O[C@H]5[C@H](O)[C@H]3O)[C@H]3COC(=O)[C@H]23)OCO4)cc(OC)c1O [ETOPOSIDE]	18900	2090	–
